TRPC6 inh: mouse TRPC6 channel inhibitors, primary screen, cell-based, HEK293, membrane potential dye; Short transient receptor potential channel 6 (Mus musculus), Q61143; ACh-evoked depolarization; stronger effect = lower value; B-score at 10 µM; 310,000 tested, 1.1% active; AID 2553, 2010;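 active = B-score under library mean minus 3 SD, initial fluorescence not abnormally high, positive integrated signal ratio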;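 also: B-score derived from integrated fluorescence ratio over the kinetic read; more negative B-score means stronger inhibition of depolarization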
TRPC4 inh: inhibitors of mouse TRPC4 channel, primary screen, Fluo4 calcium, HEK293 TRPC4beta/mu-opioid cells. Short transient receptor potential channel 4 (Mus musculus), Q9QUQ5. DAMGO-evoked Fluo4 calcium flux; stronger effect = lower value. B-score at 10 µM. 300,000 tested, 0.39% active. AID 2247, 2010;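 active = B-score over 3 SD under the library average, no early fluorescence shift, positive overall ratio signal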
Target sequence (Q9QUQ5 whole entry, looked up): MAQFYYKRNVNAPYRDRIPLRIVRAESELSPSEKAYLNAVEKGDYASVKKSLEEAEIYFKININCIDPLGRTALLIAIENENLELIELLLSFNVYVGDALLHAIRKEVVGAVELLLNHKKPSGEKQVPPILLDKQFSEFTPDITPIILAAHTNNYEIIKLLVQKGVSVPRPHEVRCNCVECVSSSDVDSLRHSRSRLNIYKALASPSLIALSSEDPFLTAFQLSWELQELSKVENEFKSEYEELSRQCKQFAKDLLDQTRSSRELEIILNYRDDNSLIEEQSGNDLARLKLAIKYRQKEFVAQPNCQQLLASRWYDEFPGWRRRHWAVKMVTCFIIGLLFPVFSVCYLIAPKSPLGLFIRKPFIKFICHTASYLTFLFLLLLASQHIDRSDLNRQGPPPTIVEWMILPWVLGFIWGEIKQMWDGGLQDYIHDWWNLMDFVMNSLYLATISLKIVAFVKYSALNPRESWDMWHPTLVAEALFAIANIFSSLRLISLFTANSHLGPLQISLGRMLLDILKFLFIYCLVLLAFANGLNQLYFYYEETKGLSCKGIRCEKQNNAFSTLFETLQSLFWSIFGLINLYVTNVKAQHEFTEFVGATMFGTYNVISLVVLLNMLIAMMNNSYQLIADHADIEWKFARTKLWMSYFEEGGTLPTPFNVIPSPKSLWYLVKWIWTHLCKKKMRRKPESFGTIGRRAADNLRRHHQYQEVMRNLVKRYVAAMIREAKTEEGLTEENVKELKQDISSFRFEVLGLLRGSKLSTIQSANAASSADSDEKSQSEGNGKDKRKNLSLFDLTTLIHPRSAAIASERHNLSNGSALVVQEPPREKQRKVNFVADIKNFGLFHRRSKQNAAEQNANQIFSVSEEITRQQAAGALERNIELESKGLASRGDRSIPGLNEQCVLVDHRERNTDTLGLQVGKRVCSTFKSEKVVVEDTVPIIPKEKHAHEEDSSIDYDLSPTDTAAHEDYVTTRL
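Assay system: HEK293 cells with stable TRPC4beta plus mu-opioid receptor expression; Probe or stimulus: DAMGO in two steps, submaximal then maximal; Dosing: single-point compound dosing; Measured by: Fluo4 calcium-dye fluorescence, kinetic read; Read-out basis: B score from integrated Fluo4 fluorescence ratio.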
TRPC4 PAM: positive allosteric modulators of TRPC4, primary screen, cell-based, mouse TRPC4beta, HEK293 mu-opioid, Fluo-4 calcium | Short transient receptor potential channel 4 (Mus musculus), Q9QUQ5 | DAMGO EC20, Fluo-4 Ca2+ flux; stronger effect = higher value | B-score at 10 µM | 310,000 tested, 0.42% active | AID 2227, 2009;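 active = B-score of calcium response area above 5 SD of library B-scores, with initial fluorescence ratio within 5 SD of library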;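 also: B-score of integrated fluorescence ratio over time as area under calcium response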
TRPC6 activator: mouse TRPC6 channel activators, primary screen, cell-based, HEK293, membrane potential dye; 310,000 tested, 0.13% active; Short transient receptor potential channel 6 (Mus musculus), Q61143; B-score at 10 µM; AID 2550, 2010; HEK293-TRPC6 membrane potential dye fluorescence; stronger effect = higher value;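 active = B-score of the integrated fluorescence ratio above library mean plus 3 SD, and starting fluorescence ratio within library mean plus 5 SD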;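 also: higher score means more depolarization so channel activation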
TRPC4 act: activators of mouse TRPC4 channel, primary screen, Fluo4 calcium, HEK293 TRPC4beta/mu-opioid cells | Fluo4 calcium fluorescence; stronger effect = higher value | B-score at 10 µM | 310,000 tested, 0.49% active | Short transient receptor potential channel 4 (Mus musculus), Q9QUQ5;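 active = B-score above 5 SD of library B-scores, and initial fluorescence ratio not above library mean plus 5 SD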;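 also: positive B-score marks a calcium rise read as TRPC4 activation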
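Technique: kinetic Fluo4 calcium fluorescence; Test system: TRPC4beta and mu-opioid receptor HEK293 stable cells; Measure: B-scored integrated calcium fluorescence ratio; Benchmarks: low control buffer alone, high control maximal DAMGO; Schedule: 45 min room-temperature Fluo4 loading, 110 s read.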
TRPC4 spec 2: mouse TRPC4 off-target activity of TRPC6 inhibitors, second screen; AID 2776; inhibition, % at 10 µM; HEK293 TRPC4/MOR, membrane potential dye fluorescence; channel activated by saturating DAMGO dose; shares compounds with TRPC6 inh; 920 tested, 42% active;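 active = compounds whose fluorescence signal differed from control wells by over 3 SD, either direction, in both duplicate plates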
TRPC4 spec: mouse TRPC4 modulation by TRPC6 hits, confirmation, selectivity assay for TRPC6 inhibitor project, cell-based, HEK293 TRPC4/mu-opioid, membrane potential dye; AID 2777, 2010; shares compounds with TRPC6 inh; 920 tested, 61% active; membrane potential fluorescence; activity change, negative = inhibition, % at 10 µM;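 active = rise or fall in signal beyond 3 SD of buffer-only wells in both replicate plates, either sign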;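 also: integrated kinetic ratio of fluorescence range over baseline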
HEK293 MPD ctr 2-1: nonspecific membrane potential effects, parental HEK293, confirmation, counter-screen for TRPC6 inhibitor project, cell-based, second counter screen; shares compounds with TRPC6 inh; 920 tested, 31% active; signal change vs control, % at 10 µM; AID 2779, 2010; parental HEK293 membrane potential dye fluorescence; maximal acetylcholine challenge after compound addition;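 active = membrane potential signal moving either way by over 3 SD of the maximum-effect control, in both duplicate plates, meaning non-specific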
HEK293 MPD ctr-1: membrane potential modulation in parental HEK293, confirmation, counter-screen for TRPC6 inhibitor project, cell-based; AID 2780, 2010; 920 tested, 60% active; shares compounds with TRPC6 inh; membrane potential signal change, % at 10 µM; parental HEK293 membrane potential dye fluorescence;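 active = membrane potential signal shifting up or down by more than 3 SD of buffer-only wells, on both duplicate plates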
HEK293 MPD ctr-2: parental HEK293 membrane potential modulation, confirmation, counter-screen for TRPC6 modulator project, cell-based; AID 488924, 2010; shares compounds with TRPC6 inh; membrane potential signal change, % at 10 µM; 2,400 tested, 51% active; membrane potential dye fluorescence;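 active = membrane potential signal moves up or down beyond 5 SD from buffer-only wells, on both duplicate plates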
HEK293 MPD ctr 2-2: second counter-screen for TRPC6 modulators: effect in parental HEK293 cells; 2,400 tested, 14% active; AID 488926; shares compounds with TRPC6 inh; inhibition, % at 10 µM; membrane potential dye fluorescence; after compound, maximal acetylcholine stimulation;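 active = membrane potential signal drops by more than 5 SD from the mean control signal, in both duplicate plates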;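 also: plate controls were acetylcholine ECmax control wells for no effect and buffer only wells for full effect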
TRPC4/MOR mod: TRPC4 modulation by TRPC6 hit compounds, confirmation, selectivity assay for TRPC6 modulator project, cell-based, HEK293 TRPC4/mu-opioid, membrane potential dye, mouse; membrane potential fluorescence; AID 488927, 2010; shares compounds with TRPC6 inh; 2,400 tested, 69% active; percent change from control (negative = decrease, positive = increase), % at 10 µM;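 active = membrane potential signal moved up or down beyond 5 SD of buffer control wells, in both duplicate plates, actives on both sides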;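 also: plate controls were assay buffer wells for no effect and DAMGO maximal-effect wells for full effect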
TRPC4 ctr inh 2: second check of whether TRPC6 modulators also affect mouse TRPC4; shares compounds with TRPC6 inh; HEK293 TRPC4/mu-opioid, membrane potential dye fluorescence; stimulated with maximal-effect DAMGO; inhibition, % at 10 µM; 2,400 tested, 55% active; AID 488928;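 active = drop in membrane potential signal beyond 5 SD of the control wells in both duplicate plates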;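 also: TRPC4 counter screen for TRPC6 hits run under conditions tuned for TRPC6 not TRPC4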
TRPC6 inh conf: mouse TRPC6 channel inhibitors, confirmation, HEK293 cells, membrane potential dye, duplicate; shares compounds with TRPC6 inh; ACh-evoked depolarization; inhibition, % at 10 µM; 3,300 tested, 43% active;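 active = fluorescence ratio falls more than 5 SD below the full-stimulation control mean, in both duplicate runs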;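 also: integrated fluorescence ratio of peak minus minimum over baseline after agonist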
TRPC6 act confirm: mouse TRPC6 channel activators, confirmation, HEK293 cells, membrane potential dye, duplicate; AID 488961, 2010; shares compounds with TRPC6 inh; 2,800 tested, 11% active; activation, % at 10 µM; HEK293-TRPC6 membrane potential dye fluorescence, FDSS;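 active = ratio signal rise beyond 5 SD above unstimulated control wells' mean, seen in both duplicate runs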;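 also: plate controls were buffer EC0 wells for no effect and acetylcholine ECmax response for full effect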
Numbers without * were called inactive; i = inactive; · = no result given; + = active, no number. Shown are actives, neighbours in structure and some others; about 2.3% of the full set was active somewhere.

SMILES | TRPC6 inh | TRPC4 inh | TRPC4 PAM | TRPC6 activator | TRPC4 act | HEK293 MPD ctr-2 | HEK293 MPD ctr 2-2 | TRPC4/MOR mod | TRPC4 ctr inh 2 | TRPC6 inh conf | TRPC6 act confirm | others
CC1=CC2=NC(=O)/C(=C/c3coc4ccc(Cl)cc4c3=O)C(=N)N2O1 | i | i | i | 52* | i | + | + | 287%* | 101%* | · | 457%*
COc1ccc(C2=NCCc3cc(OC)c(OC)cc32)cc1OC | -7.4* | i | i | i | i | -410%* | i | -70%* | 62%* | 63%* | i
CCc1ccc(C(=O)/C=C/Nc2ccc(S(=O)(=O)Nc3cnc4ccccc4n3)cc2)cc1 | i | i | i | i | i | · | · | · | · | · | ·
COC(=O)c1[nH]c2ccc(C)cc2c1NC(=O)C(C)N1CCN(C2CCCCC2)CC1 (stereo not drawn) | i | i | i | i | i | · | · | · | · | · | ·
CCCCCCCCOC(=O)C[N+](C)(C)C/C=C(/C)Cl | -7.6* | i | i | i | i | · | · | · | · | 61%* | i | TRPC4 spec 2=i;TRPC4 spec=0.1%*;HEK293 MPD ctr 2-1=i;HEK293 MPD ctr-1=2.3%*
COc1cc2c(cc1OC)C(C)N(C(=O)[C@@H](NC(=O)c1ccccc1)C(C)C)CC2 (stereo partly drawn) | i | i | i | i | i | · | · | · | · | · | ·
CC(OC(=O)CNC(=O)COc1ccccc1)C(=O)N(C)Cc1ccccc1 (stereo not drawn) | i | i | i | i | i | · | · | · | · | · | ·

Assay outcomes (PubChem)
